Screening data as filed in PubChem.
This is a sample that favours compounds with a hit; in the whole collection about 1.8% have one here.
A3G deaminase: APOBEC3G (human) deaminase inhibition; recombinant A3G, ssDNA deamination FAM/TAMRA fluorescence; inhibition, % at 20 µM; hit rate 0.28% among 330,000; AID 493012;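 active = inhibition of at least 40% at 20 µM, with no more than 30% in the related APOBEC3A deaminase screen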
pCIP destab: compounds decreasing mouse p/CIP protein stability. F442A p/CIP-EGFP cells, EGFP fluorescence, 16 h. decrease of EGFP signal, % at 10 µM. hit rate 0.01% among 290,000. AID 1984;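 active = EGFP signal decrease of at least 30% at 10 µM or well 3 SD below plate mean, unless failing retest; inactive = the rest, including hits failing retest or dose response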
TbMetRS inhib: blocks T. brucei methionyl-tRNA synthetase activity; hit rate 0.4% among 360,000; inhibition, % at 11.9 µM; purified T. brucei MetRS, ATP depletion, Kinase-Glo luminescence;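 active = inhibition above a per-plate cutoff of the control wells' mean inhibition plus 3 SD, cut at about 5.5% in these data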
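Dosing: 11.9 µM compound single dose, 0.9% DMSO; Assay system: purified T. brucei MetRS enzyme; Measured by: Kinase-Glo luciferase luminescence reporting remaining unconsumed ATP; Schedule: 15 min plus 2 h at 25 °C.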
PHOSPHO1 block: inhibitors of human PHOSPHO1 phosphatase | Q8TCT1 | recombinant PHOSPHO1, absorbance phosphatase assay | inhibition, % at 13.3 µM | hit rate 1.1% among 290,000 | AID 1565; in the data active = inhibition above about 60%
Target sequence (Q8TCT1 whole entry, looked up): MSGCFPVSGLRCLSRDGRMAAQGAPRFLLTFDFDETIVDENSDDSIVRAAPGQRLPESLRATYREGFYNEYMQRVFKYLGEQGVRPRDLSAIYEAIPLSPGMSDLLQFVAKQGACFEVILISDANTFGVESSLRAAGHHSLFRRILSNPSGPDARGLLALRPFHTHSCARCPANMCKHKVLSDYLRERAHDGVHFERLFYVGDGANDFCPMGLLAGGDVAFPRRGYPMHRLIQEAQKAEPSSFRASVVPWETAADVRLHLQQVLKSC
APOBEC3A inh: blocks human APOBEC3A ssDNA deamination. P31941. recombinant A3A, FAM/TAMRA ssDNA deamination fluorescence. inhibition, % at 20 µM. hit rate 0.41% among 330,000. AID 493011;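 active = at least 40% inhibition at 20 µM here, with at most 30% in a related deaminase screen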
Target sequence (P31941 whole entry, looked up): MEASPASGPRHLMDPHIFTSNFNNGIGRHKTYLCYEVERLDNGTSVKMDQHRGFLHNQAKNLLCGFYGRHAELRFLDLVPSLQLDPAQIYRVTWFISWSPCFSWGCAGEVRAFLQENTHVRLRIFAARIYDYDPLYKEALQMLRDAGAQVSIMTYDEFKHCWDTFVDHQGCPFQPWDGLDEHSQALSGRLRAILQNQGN
Tb MetRS conf: confirmation of Trypanosoma brucei MetRS inhibitors; shares compounds with TbMetRS inhib; T. brucei MetRS enzyme, luminescence (ATP depletion); inhibition, % at 11.9 µM; hit rate 93% among 1,400; AID 624412; in the data active = inhibition above about 7%
Jurkat tox: kills Jurkat cells in T. brucei MetRS counterscreen; shares compounds with TbMetRS inhib; Jurkat cells viability, ATP luminescence; inhibition, % at 8.3 µM; hit rate 12% among 1,400; in the data active = inhibition above about 15%
Tb MetRS inh FP: T. brucei MetRS inhibition, orthogonal assay. inhibition, % at 11.9 µM. AID 651607. shares compounds with TbMetRS inhib. hit rate 44% among 1,400. purified T. brucei MetRS, fluorescence polarization; in the data active = inhibition above about 17%
A number is an active result; - = inactive; . = no result shown.

SMILES	A3G deaminase	pCIP destab	TbMetRS inhib	PHOSPHO1 block	APOBEC3A inh	Tb MetRS conf	Jurkat tox	Tb MetRS inh FP
O=C(NNC(=O)c1cc(-c2ccc(Cl)cc2Cl)nc2ccccc12)Nc1ccccc1	-	-	39.0	-	-	95.4	-	80.5
O=C(N/C(=C\c1ccc(Cl)cc1)C(=O)N1CCCCC1)c1ccco1	-	-	-	-	-	.	.	.
CC(C)(C)N1CCC1C(N)=O (stereo not given)	.	-	.	-	.	.	.	.
C=CCn1c(COc2ccccc2F)nnc1SCC(=O)c1c[nH]c2ccccc12	-	-	13.5	-	-	17.4	-	-
COc1ccc(-n2nc(C(=O)N(C)C)nc2-c2ccccc2)cc1	-	-	-	-	-	.	.	.
O=C(Nc1ccc(F)cc1)c1ccc(-n2cncn2)c([N+](=O)[O-])c1	-	-	34	-	-	48	22	28
CC(C)(COC(=O)c1ccccc1)N1CC2CCC(C1)O2	.	.	-	.	.	.	.	.
CCOC(=O)CN(C(=O)CSc1nnc2c(n1)[nH]c1ccc(F)cc12)c1ccccc1	-	-	6.3	-	-	17	-	-
CCN(CC)CCOC(c1ccccc1)c1ccc(C)cc1 (stereo not given)	-	-	-	-	-	.	.	.
COc1ccc(NC(=O)N(C)C[C@H]2Oc3ccc(NC(=O)c4ccncc4)cc3C(=O)N([C@H](C)CO)C[C@@H]2C)cc1	-	.	-	.	-	.	.	.
O=C(C[C@H]1C(=O)N(Cc2cccnc2)C[C@@H]1Cc1ccccc1)Nc1ccc(Br)cc1	.	.	41.4	.	.	67.4	-	41.2
CCS(=O)(=O)N1CCN(c2ccc(Cl)cc2[N+](=O)[O-])CC1	-	-	5.7	-	-	14	-	-
CC1(C)Cc2c(cnn2-c2cccc(F)c2)C(NC(=O)Cn2cccn2)C1 (stereo not given)	-	-	-	-	-	.	.	.
O=C(NCc1nc2ccccc2[nH]1)C1=C[C@H](c2csc3ccccc23)C[C@H](OCc2ccc(CO)cc2)O1	-	-	58.4	-	-	93.1	-	62.0
Cc1ccc(C2=NS(=O)(=O)N(C)C(C(=O)NCc3ccc(F)cc3)=C2)cc1	-	-	9.8	-	-	17	-	-
O=C(Cn1nnc2ccccc2c1=O)NCCc1ccc(Cl)cc1Cl	-	-	6.5	-	-	34.4	-	-
CC(C)(C)c1csc(NC(=O)CSC2=NCCS2)n1	-	-	6.0	-	-	-	-	-
Nc1nc2cc3ccccc3cc2[nH]c1=O	-	-	6.3	-	-	5.8	-	-
COc1cc(/C=C/C(=O)OCC(=O)NCC2CCCO2)ccc1OCC#N (stereo not given)	-	-	-	-	-	.	.	.
O=C(NCc1ccncc1)c1cc(S(=O)(=O)N2CCOCC2)c(Cl)cc1Cl	-	.	-	.	-	.	.	.
COc1cc(CNc2nc(C)c([N+](=O)[O-])c(C)c2C#N)cc(OC)c1OC	-	-	-	-	-	.	.	.
Cc1ccc2[nH]c(=O)c(CN(CC3CCCO3)C(=S)NCc3ccco3)cc2c1 (stereo not given)	-	-	12.2	-	-	23.1	-	-
CCN(CC)CCn1c(NS(=O)(=O)c2ccc(C)cc2)nc2ccccc21	-	.	-	.	-	.	.	.
CN(Cc1ccccc1)C(=O)c1ncn(Cc2ccccc2)c1C(=O)N(C)Cc1ccccc1	-	.	-	.	-	.	.	.
CCN(CC)S(=O)(=O)c1cc(C(=O)Nc2cccnc2Cl)ccc1Cl	-	-	-	-	-	.	.	.
SMILES	A3G deaminase	pCIP destab	TbMetRS inhib	PHOSPHO1 block	APOBEC3A inh	Tb MetRS conf	Jurkat tox	Tb MetRS inh FP
COc1ccc(Cl)cc1NS(=O)(=O)c1c(C)[nH]c(C)c1C(=O)N1CCCCC1	-	-	-	-	-	.	.	.
Cc1c(Br)cnn1C(C)C(=O)N1CCN(c2ccc(F)cc2)CC1 (stereo not given)	-	.	-	.	-	.	.	.
Cc1ccc([C@H]2N[C@]3(CCCN(Cc4ccc(C(F)(F)F)cc4)C3=O)[C@H]3C(=O)N(C)C(=O)[C@@H]23)cc1	.	.	-	.	.	.	.	.
COCC(=O)N(Cc1cc2cc(C)ccc2[nH]c1=O)c1cccc(C)c1C	-	-	5.6	.	-	11.6	-	-
O=C(Cc1ccc(Cl)cc1)Nc1cc(S(=O)(=O)N2CCOCC2)ccc1N1CCCC1	-	-	39	-	-	52	-	28
C=CC(=O)Nc1cccc(Oc2ncnc3[nH]cc(-c4cnc5ccccc5c4)c23)c1	-	.	8.6	.	-	29.7	-	21.0
Cc1cc(NC(=O)CSCC(=O)N(c2cccc(Cl)c2)C(C(=O)NC2CCCCC2)c2ccc(O)c(O)c2)no1 (stereo not given)	-	-	-	-	-	.	.	.
Cc1ccc2[nH]c(=O)c(CN(Cc3ccccc3)C(=S)NCCCN(C)C)cc2c1	-	-	7.0	-	-	17.2	17.1	-
O=C(CCC(=O)Nc1ccc(Cl)cc1Cl)NNC(=O)Nc1ccccc1	-	-	12.7	-	-	26.0	-	-
COc1ccc(-c2noc([C@@H]3O[C@H](CO)[C@H](O)[C@H](O)[C@H]3O)n2)cc1OC	.	.	7.5	.	.	-	-	-
CCc1ccc(NC(=S)NNC(=O)c2ccccc2OC(F)F)cc1	-	-	.	-	-	.	.	.
CC(=O)Nc1ccc(NC(=O)N2CCOCC2)cc1	.	.	-	.	.	.	.	.
O=C(O)CSc1ncccn1	-	-	-	-	-	.	.	.
COc1ccccc1/C=C/C(=O)OCC(=O)c1c[nH]c2ccccc12	-	.	-	.	-	.	.	.
C[C@H]1CN([C@@H](C)CO)C(=O)c2cc(NS(=O)(=O)c3ccc(Cl)cc3)ccc2O[C@@H]1CN(C)CC1CCCCC1	-	.	-	.	-	.	.	.
COc1ccccc1NC(=S)Nc1ccc2cn[nH]c2c1	-	-	7.8	-	-	-	-	-
O=C(C=Cc1ccccc1)c1c[nH]c2ccccc2c1=O	.	.	37	.	.	78	93	56
CC(C)Cn1c(-c2ccncc2)n[nH]c1=S	-	-	-	-	-	.	.	.
N#C/C(=C/c1cn(CC(=O)O)c2ccccc12)C(=O)Nc1ccccc1	-	-	-	-	-	.	.	.
CCN(CC)S(=O)(=O)c1ccc(N2CCOCC2)c(NCC(=O)Nc2ccc(F)cc2)c1	-	-	22	-	-	33	-	-
O=C(CN1CCN(S(=O)(=O)c2ccc3c(c2)OCCO3)CC1)Nc1cccc(F)c1	-	.	-	.	-	.	.	.
O=C(NCc1cccc(Cl)c1)c1cccc(S(=O)(=O)N2CCCC2)c1	-	.	13	.	-	43	-	26
Cc1[nH]c2ccccc2c1C(=O)C(=O)N1CCN(C(=O)c2ccco2)CC1	-	-	6.4	-	-	10.6	-	-
COc1ccc(NC(=O)C[C@H]2C(=O)N(c3ccccc3)C[C@@H]2Cc2ccccc2)cc1	.	.	-	.	.	.	.	.
